The text below walks through data of ChEMBL document CHEMBL2062360, “Distinct biological effects of golgicide a derivatives on larval and adult mosquitoes” (2012).

Holding throughout (assay type): functional
Assay [1] in a line: Selectivity ratio of mortality against Anopheles stephensi second instar larvae to mortality against Aedes aegypti second instar larvae.
Assay [2] relates to Aedes aegypti. Description: Insecticidal activity against Aedes aegypti second instar larvae assessed as mortality at 0.2 mM after 24 hrs by microscopic analysis relative to control. The method in brief: (§1)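 Second instar larvae of Ae. aegypti and An. stephensi were exposed to compounds added directly to the culture media, with DMSO as the vehicle control. Larval mortality was scored 24 h later and reported as mean with SEM, with statistical testing against control.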

The test system of assay [3] is Aedes aegypti. Description: Insecticidal activity against Aedes aegypti assessed as ovarian follicle size at 0.7 mM administered 1 hr post human blood-meal measured after 47 hrs (reference value: 482.6+/-4.8 um).
Assay [4] deals with Anopheles stephensi. Kind of assay: Insecticidal activity against Anopheles stephensi second instar larvae assessed as mortality at 0.2 mM after 24 hrs by microscopic analysis relative to control. The method in brief:
as §1

For assay [5], the system named is Anopheles stephensi. Description: Insecticidal activity against Anopheles stephensi second instar larvae assessed as mortality after 24 hrs by microscopic analysis relative to control. Put shortly:
as §1

The subject of assay [6] is Aedes aegypti. Description: Insecticidal activity against Aedes aegypti second instar larvae assessed as mortality after 24 hrs by microscopic analysis relative to control. The method in brief:
as §1

With `CC(C)(C)[C@@H]1Nc2c(F)cc(F)cc2[C@@H]2C=CC[C@H]12` (racemic), in assay [1], the Ratio was 5. The Activity with Aedes aegypti [2] came to 15.4%; in the assay on Aedes aegypti [3] it was 326.2 um; in the assay with Anopheles stephensi [4] it was 86.4%.

`Fc1cc(C(F)(F)F)cc2c1NC(c1cccnc1)[C@H]1CC=C[C@@H]21` (mixture of isomers): the Activity stood at 5.3% with Aedes aegypti [2], 315 um with Aedes aegypti [3] and 0% in the assay with Anopheles stephensi [4].

Consider `Fc1cc(F)c2c(c1)[C@@H]1C=CC[C@@H]1[C@H](c1ccc(CNCc3ccc(C(F)(F)F)cc3)cc1)N2` (racemic), for which the values for the Activity in the assay on Aedes aegypti [2], with Aedes aegypti [3] and in the assay with Anopheles stephensi [4] were 0%, 297.5 um and 0%, respectively.

With `Fc1cc(F)c2c(c1)[C@H]1C=CC[C@H]1[C@H](c1cccnc1)N2`, the Activity is reported as 1.5% with Aedes aegypti [2], 433.6 um with Aedes aegypti [3] and 0% in the assay with Anopheles stephensi [4].

For `NCc1ccc([C@@H]2Nc3c(F)cc(F)cc3[C@@H]3C=CC[C@@H]32)cc1` (racemic), the results for the Activity in the assay on Aedes aegypti [2], in the assay on Aedes aegypti [3] and in the assay with Anopheles stephensi [4] were 91.7%, 301.5 um and 81.7%, respectively. The figures for the LC50 in the assay with Anopheles stephensi [5] and in the assay with Aedes aegypti [6] were 100 µM and 200 µM, respectively.

On to `CN1c2c(F)cc(F)cc2[C@@H]2C=CC[C@@H]2[C@@H]1c1cccnc1` (racemic), for which the Activity with Aedes aegypti [2] was 96.2%; in the assay on Aedes aegypti [3], 416.3 um; in the assay with Anopheles stephensi [4] it was 100%. In addition, the LC50 in the assay with Anopheles stephensi [5] and in the assay on Aedes aegypti [6] was 100 µM throughout.

With `Fc1cc(F)c2c(c1)[C@H]1C=CC[C@H]1[C@@H](c1cccnc1)N2`, the Activity in the assay on Aedes aegypti [2] turned out to be 4.7%; in the assay on Aedes aegypti [3], 408.2 um; in the assay on Anopheles stephensi [4] it was 0%.

Consider `CC(=O)N1c2c(F)cc(F)cc2[C@@H]2C=CC[C@@H]2[C@@H]1c1cccnc1` (racemic), for which the Activity in the assay with Aedes aegypti [2] is on record as 1.7%; in the assay on Aedes aegypti [3], 442.7 um; in the assay with Anopheles stephensi [4], 0%.

On to `Fc1cc(F)c2c(c1)[C@@H]1C=CC[C@@H]1[C@H](c1ccc(CNCc3ccc4ccccc4c3)cc1)N2` (racemic), for which the values for the Activity in the assay on Aedes aegypti [2], with Aedes aegypti [3] and in the assay on Anopheles stephensi [4] were 0%, 255.9 um and 0%, respectively.

As to `Fc1cc(F)c2c(c1)[C@@H]1C=CC[C@@H]1[C@H](c1ccccc1)N2`, the results for the Activity in the assay on Aedes aegypti [2], in the assay on Aedes aegypti [3] and in the assay on Anopheles stephensi [4] were 0%, 235.1 um and 0%, respectively.

`N#Cc1ccc([C@@H]2Nc3c(F)cc(F)cc3[C@@H]3C=CC[C@@H]32)cc1` (racemic): the Activity in the assay with Aedes aegypti [2] is listed as 0%; in the assay on Aedes aegypti [3], 309.5 um; with Anopheles stephensi [4], 0%.

On to `CC(=O)NCc1ccc([C@@H]2Nc3c(F)cc(F)cc3[C@@H]3C=CC[C@@H]32)cc1` (racemic), for which the Activity in the assay on Aedes aegypti [2] amounted to 0%; in the assay with Aedes aegypti [3], 375.4 um; in the assay with Anopheles stephensi [4], 0%.

As to `Fc1cc(F)c2c(c1)[C@@H]1C=CC[C@@H]1[C@H](c1cncs1)N2` (racemic), the Ratio in assay [1] was 5. Also, the Activity in the assay on Aedes aegypti [2] is 0%; with Aedes aegypti [3], 330.8 um; with Anopheles stephensi [4] it was 37.6%.

As to `Fc1cccc2c1N[C@@H](c1cccnc1)[C@H]1CC=C[C@@H]21` (racemic), the Activity is reported as 91.4% with Aedes aegypti [2], 312.1 um in the assay with Aedes aegypti [3] and 100% in the assay with Anopheles stephensi [4]. In addition, the LC50 in the assay with Anopheles stephensi [5] and in the assay on Aedes aegypti [6] was 200 µM throughout.

Consider `CN1CCC(NCc2ccc([C@@H]3Nc4c(F)cc(F)cc4[C@@H]4C=CC[C@@H]43)cc2)CC1` (racemic), for which the Activity in the assay with Aedes aegypti [2] is 100%; in the assay with Aedes aegypti [3], 275.3 um; in the assay with Anopheles stephensi [4], 100%. Besides, the median lethal concentration (LC50) in the assay with Anopheles stephensi [5] and with Aedes aegypti [6] was 50 µM each time.

For `Fc1cc(F)c2c(c1)[C@@H]1C=CC[C@@H]1[C@H](c1ccc(C(F)(F)F)cc1)N2` (racemic), the Activity in the assay with Aedes aegypti [2] turned out to be 5.9%; in the assay with Aedes aegypti [3], 230.4 um; with Anopheles stephensi [4], 0%.

As to `Fc1cc(F)c2c(c1)[C@@H]1C=CC[C@@H]1[C@H](c1cccnc1)N2`, in assay [1], the Ratio stood at 5. In addition, the Activity was found to be 18.1% in the assay on Aedes aegypti [2], 270 um with Aedes aegypti [3] and 83.4% in the assay with Anopheles stephensi [4].

For the molecule `Fc1cc(F)c2c(c1)[C@@H]1C=CC[C@@H]1C(c1cccnc1)N2` (mixture of isomers), the Activity in the assay on Aedes aegypti [3] worked out at 291.8 um.

`CCCCCCCNCc1ccc([C@@H]2Nc3c(F)cc(F)cc3[C@@H]3C=CC[C@@H]32)cc1` (racemic): the figures for the Activity in the assay with Aedes aegypti [2], with Aedes aegypti [3] and in the assay with Anopheles stephensi [4] were 0%, 243.4 um and 0%, respectively.

`Fc1cc(F)c2c(c1)[C@@H]1C=CC[C@@H]1[C@@H](c1cccnc1)N2`: in assay [1], the Ratio was 5. In addition, the results for the Activity in the assay with Aedes aegypti [2], with Aedes aegypti [3] and with Anopheles stephensi [4] were 12.3%, 407.7 um and 57.5%, respectively.

In the case of `Fc1cc(F)c2c(c1)[C@@H]1C=CC[C@@H]1[C@H](c1ccccn1)N2` (racemic), the Activity in the assay on Aedes aegypti [2] is given as 100%; with Aedes aegypti [3] it was 287.5 um; in the assay on Anopheles stephensi [4] it was 100%. In addition, the LC50 in the assay on Anopheles stephensi [5] and in the assay with Aedes aegypti [6] was 100 µM throughout.

`Fc1ccc2c(c1)[C@@H]1C=CC[C@@H]1[C@H](c1cccnc1)N2` (racemic): the Activity came out at 0% with Aedes aegypti [2], 343.8 um in the assay on Aedes aegypti [3] and 0% in the assay on Anopheles stephensi [4].

One may read the LC50 as the concentration that kills 50% of the test population.
